Test results reported in ChEMBL document CHEMBL1649231, “In vitro activities of panduratin A against clinical Staphylococcus strains” (2009).
Converted amounts (≈) assume the structure as drawn.

Assays:
Format in all cases: functional
[1] = test system: Staphylococcus epidermidis; assay: Bactericidal activity against methicillin-susceptible coagulase-negative Staphylococcus epidermidis after 24 hrs by plate counting method
How it was run: (§1)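 Clinical staphylococcal isolates from patient body fluids, blood, genital secretions, pus or sputum; species by conventional methods or Vitek. Twofold dilutions in Mueller-Hinton broth, inoculum 5 × 10^5 CFU/ml, 37°C aerobic 24 h (CLSI M7-A6 microdilution). About 100 μl from each well without visible growth spread on MHA; 37°C 24 h. MBC = lowest concentration giving no growth on agar.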

Staphylococcus aureus [2] = assay: Bactericidal activity against methicillin-susceptible Staphylococcus aureus after 24 hrs by plate counting method; how it was run: as §1
Staphylococcus hominis [3] = assay: Bactericidal activity against methicillin-susceptible coagulase-negative Staphylococcus hominis after 24 hrs by plate counting method; how it was run: as §1
[4] = test system: Staphylococcus epidermidis; assay: Antimicrobial activity against methicillin-resistant coagulase-negative Staphylococcus epidermidis after 24 hrs by broth microdilution method
How it was run: (§2)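 Clinical isolates came from blood, body fluids, genital secretions, pus or sputum, identified conventionally or by Vitek. MICs were run by CLSI M7-A6 broth microdilution in Mueller-Hinton broth with 5 × 10^5 CFU/ml inoculum. Agents were twofold serially diluted, starting from 10% DMSO. Drug-free and uninoculated controls were included. Plates were incubated aerobically at 37°C for 24 h; MIC is the lowest concentration giving no visible growth.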

Staphylococcus aureus [5] = assay: Antimicrobial activity against methicillin-resistant Staphylococcus aureus after 24 hrs by broth microdilution method; how it was run: as §2
Mammaliicoccus sciuri [6] = assay: Antimicrobial activity against methicillin-susceptible coagulase-negative Staphylococcus sciuri after 24 hrs by broth microdilution method; how it was run: as §2
Staphylococcus hominis [7] = assay: Antimicrobial activity against methicillin-susceptible coagulase-negative Staphylococcus hominis after 24 hrs by broth microdilution method; how it was run: as §2
Staphylococcus hominis [8] = assay: Bactericidal activity against methicillin-resistant coagulase-negative Staphylococcus hominis after 24 hrs by plate counting method; details: Staphylococcus hominis, 24 h
Staphylococcus simulans [9] = assay: Antimicrobial activity against methicillin-susceptible coagulase-negative Staphylococcus simulans after 24 hrs by broth microdilution method; how it was run: as §2
Mammaliicoccus sciuri [10] = assay: Antimicrobial activity against methicillin-resistant coagulase-negative Staphylococcus sciuri after 24 hrs by broth microdilution method; how it was run: as §2
Staphylococcus aureus [11] = assay: Antimicrobial activity against methicillin-susceptible Staphylococcus aureus after 24 hrs by broth microdilution method; how it was run: as §2
[12] = test system: Staphylococcus epidermidis; assay: Antimicrobial activity against methicillin-susceptible coagulase-negative Staphylococcus epidermidis after 24 hrs by broth microdilution method; how it was run: as §2
[13] = test system: Staphylococcus epidermidis; assay: Bactericidal activity against methicillin-resistant coagulase-negative Staphylococcus epidermidis after 24 hrs by plate counting method; details: Staphylococcus epidermidis, 24 h
Staphylococcus simulans [14] = assay: Antimicrobial activity against methicillin-resistant coagulase-negative Staphylococcus simulans after 24 hrs by broth microdilution method; how it was run: as §2
[15] = test system: Staphylococcus haemolyticus; assay: Bactericidal activity against methicillin-susceptible coagulase-negative Staphylococcus haemolyticus after 24 hrs by plate counting method; how it was run: as §1
Staphylococcus hominis [16] = assay: Antimicrobial activity against methicillin-resistant coagulase-negative Staphylococcus hominis after 24 hrs by broth microdilution method; how it was run: as §2
[17] = test system: Staphylococcus haemolyticus; assay: Antimicrobial activity against methicillin-resistant coagulase-negative Staphylococcus haemolyticus after 24 hrs by broth microdilution method; how it was run: as §2
[18] = test system: Staphylococcus haemolyticus; assay: Antimicrobial activity against methicillin-susceptible coagulase-negative Staphylococcus haemolyticus after 24 hrs by broth microdilution method; how it was run: as §2
[19] = test system: Staphylococcus haemolyticus; assay: Bactericidal activity against methicillin-resistant coagulase-negative Staphylococcus haemolyticus after 24 hrs by plate counting method; details: Staphylococcus haemolyticus, 24 h
Staphylococcus simulans [20] = assay: Bactericidal activity against methicillin-resistant coagulase-negative Staphylococcus simulans after 24 hrs by plate counting method; details: Staphylococcus simulans, 24 h; how it was run: as §1
Mammaliicoccus sciuri [21] = assay: Bactericidal activity against methicillin-resistant coagulase-negative Staphylococcus sciuri after 24 hrs by plate counting method; details: Mammaliicoccus sciuri, 24 h; how it was run: as §1
Mammaliicoccus sciuri [22] = assay: Bactericidal activity against methicillin-susceptible coagulase-negative Staphylococcus sciuri after 24 hrs by plate counting method; how it was run: as §1
Staphylococcus aureus [23] = assay: Bactericidal activity against methicillin-resistant Staphylococcus aureus after 24 hrs by plate counting method
Staphylococcus simulans [24] = assay: Bactericidal activity against methicillin-susceptible coagulase-negative Staphylococcus simulans after 24 hrs by plate counting method; how it was run: as §1

Compound: Cc1ccc(C(C)C)c(O)c1 [THYMOL]
- MBC50 [1]: 256 mg/L (≈ 1700 µM)
- MBC90 [1]: 512 mg/L (≈ 3410 µM)
- MBC ([1]; Staphylococcus epidermidis, 24 h): 64 mg/L (≈ 426 µM)
- MBC50 (Staphylococcus aureus [2]): 256 mg/L (≈ 1700 µM)
- MBC90 (Staphylococcus aureus [2]): 512 mg/L (≈ 3410 µM)
- MBC (Staphylococcus aureus [2]; Staphylococcus aureus, 24 h): 128 mg/L (≈ 852 µM)
- MBC50 (Staphylococcus hominis [3]): 256 mg/L (≈ 1700 µM)
- MBC90 (Staphylococcus hominis [3]): 512 mg/L (≈ 3410 µM)
- MBC (Staphylococcus hominis [3]; Staphylococcus hominis, 24 h): 64 mg/L (≈ 426 µM)
- MIC50 [4]: 64 mg/L (≈ 426 µM)
- MIC90 [4]: 128 mg/L (≈ 852 µM)
- MIC50 (Staphylococcus aureus [5]): 128 mg/L (≈ 852 µM)
- MIC90 (Staphylococcus aureus [5]): 128 mg/L (≈ 852 µM)
- MIC50 (Mammaliicoccus sciuri [6]): 64 mg/L (≈ 426 µM)
- MIC90 (Mammaliicoccus sciuri [6]): 64 mg/L (≈ 426 µM)
- MIC50 (Staphylococcus hominis [7]): 64 mg/L (≈ 426 µM)
- MIC90 (Staphylococcus hominis [7]): 64 mg/L (≈ 426 µM)
- MBC (Staphylococcus hominis [8]): 64 mg/L (≈ 426 µM)
- MIC50 (Staphylococcus simulans [9]): 64 mg/L (≈ 426 µM)
- MIC90 (Staphylococcus simulans [9]): 64 mg/L (≈ 426 µM)
- MIC50 (Mammaliicoccus sciuri [10]): 64 mg/L (≈ 426 µM)
- MIC90 (Mammaliicoccus sciuri [10]): 128 mg/L (≈ 852 µM)
- MIC50 (Staphylococcus aureus [11]): 128 mg/L (≈ 852 µM)
- MIC90 (Staphylococcus aureus [11]): 128 mg/L (≈ 852 µM)
- MIC50 [12]: 64 mg/L (≈ 426 µM)
- MIC90 [12]: 64 mg/L (≈ 426 µM)
- MBC [13]: 64 mg/L (≈ 426 µM)
- MIC50 (Staphylococcus simulans [14]): 64 mg/L (≈ 426 µM)
- MIC90 (Staphylococcus simulans [14]): 128 mg/L (≈ 852 µM)
- MBC50 [15]: 256 mg/L (≈ 1700 µM)
- MBC90 [15]: 512 mg/L (≈ 3410 µM)
- MBC ([15]; Staphylococcus haemolyticus, 24 h): 64 mg/L (≈ 426 µM)
- MIC50 (Staphylococcus hominis [16]): 64 mg/L (≈ 426 µM)
- MIC90 (Staphylococcus hominis [16]): 128 mg/L (≈ 852 µM)
- MIC50 [17]: 64 mg/L (≈ 426 µM)
- MIC90 [17]: 128 mg/L (≈ 852 µM)
- MIC50 [18]: 64 mg/L (≈ 426 µM)
- MIC90 [18]: 64 mg/L (≈ 426 µM)
- MBC [19]: 64 mg/L (≈ 426 µM)
- MBC (Staphylococcus simulans [20]): 64 mg/L (≈ 426 µM)
- MBC (Mammaliicoccus sciuri [21]): 64 mg/L (≈ 426 µM)
- MBC50 (Mammaliicoccus sciuri [22]): 256 mg/L (≈ 1700 µM)
- MBC90 (Mammaliicoccus sciuri [22]): 512 mg/L (≈ 3410 µM)
- MBC (Mammaliicoccus sciuri [22]; Mammaliicoccus sciuri, 24 h): 64 mg/L (≈ 426 µM)
- MBC50 (Staphylococcus aureus [23]): 512 mg/L (≈ 3410 µM)
- MBC (Staphylococcus aureus [23]; Staphylococcus aureus, 24 h): 256 mg/L (≈ 1700 µM)
- MBC50 (Staphylococcus simulans [24]): 256 mg/L (≈ 1700 µM)
- MBC90 (Staphylococcus simulans [24]): 512 mg/L (≈ 3410 µM)
- MBC (Staphylococcus simulans [24]; Staphylococcus simulans, 24 h): 64 mg/L (≈ 426 µM)
